Test results taken from ChEMBL document CHEMBL1121782, “New monofunctional reagents for DNA as possible agents for the photochemotherapy of psoriasis: derivatives of 4,5'-dimethylangelicin” (J Med Chem, 1981).
≈ marks a conversion by molar mass, not a printed value.

What was measured:
[1] = Water solubility of the compound; assay type: ADME; conditions: for S: buffer; for solubility: water, read-out: S
[2] = system: Nucleic Acid; test: The compound was tested for its ability to bind to calf thymus DNA; assay type: nucleic-acid assay; conditions: Bos taurus
How it was run: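 Calf thymus DNA (hypochromicity over 40%) in water with 1.5 × 10-2 M NaCl and 1 × 10^-3 M EDTA, no irradiation. Ground-state binding by equilibrium dialysis or fluorimetric titration. r (ligand bound per nucleotide) and c (free ligand, mol/L) plotted per Scatchard. Intrinsic constant K and site size n fitted iteratively to McGhee–von Hippel by least squares until both changed by less than 1%.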

[3] = Specific radioactivity of the compound.; assay type: ADME
[4] = species: Mus musculus; test: Compound was evaluated for its ability to inhibit RNA synthesis in Ehrlich ascites tumor cells by irradiation (365 nM),; assay type: functional
How it was run: (§1)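 Ehrlich ascites tumor cells in Hank's solution (2 × 10^7 cells/mL) irradiated on ice with 1.9 × 10^-5 M compound, Philips HPW 125 lamp at 20 cm (2.02 × 10^16 quanta/s incident). 2 × 10^6 cells then pulsed 15 min at 37 °C with 1 μCi [3H]thymidine (DNA) or [3H]uridine (RNA). Acid-insoluble counts taken as % of untreated cells. D50 is the UV-A dose giving 50% inhibition. Each dose run at least in duplicate.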

[5] = species: Mus musculus; test: compound was evaluated for its ability to inhibit DNA synthesis in Ehrlich ascites tumor cells by irradiation (365 nM); assay type: functional; how it was run: as §1
[6] = species: Mus musculus; test: Compound was evaluated for its ability to inhibit RNA synthesis in Ehrlich ascites tumor cells by irradiation (365 nM); assay type: functional
How it was run: (§2)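 Ehrlich ascites tumour cells in Hank's solution (2 × 10^7 cells/mL) irradiated on ice with UV-A (Philips HPW 125, 20 cm; 2.02 × 10^16 quanta/s on whole sample) with 1.9 × 10^-5 M compound. Then 2 × 10^6 cells incubated 15 min at 37 °C with 1 μCi [3H]thymidine (DNA) or [3H]uridine (RNA). TCA-insoluble counts as % of untreated; D50 = UV dose giving 50% inhibition; doses ≥duplicate.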

[7] = species: Mus musculus; test: Compound was evaluated for its ability to inhibit DNA synthesis in Ehrlich ascites tumor cells by irradiation (365 nM); assay type: functional; how it was run: as §2

Row | S [1] | solubility [1] | K [2] | Specific radioactivity [3] | Structure (SMILES) | D50 [4] | D50 [5] | D50 [6] | D50 [7]
1 | 0.00007 M l-1 | 17.1 µg/mL (≈ 70 µM) | 1250 | 0.13 Ci/M | Cc1oc2ccc3c(C)cc(=O)oc3c2c1CO | 13.8 quanta*10e-18 | 9.2 quanta*10e-18 |  | 
2 | > 0.004 M l-1 | > 1000 µg/mL | 16300 | 0.13 Ci/M | Cc1oc2ccc3c(C)cc(=O)oc3c2c1CN.Cl | 100 quanta*10e-18 | 100 quanta*10e-18 |  | 

Second part, the compound before the results:

Row | Structure (SMILES) | S [1] | solubility [1] | K [2] | Specific radioactivity [3] | D50 [4] | D50 [5] | D50 [6] | D50 [7]
3 | COCc1c(C)oc2ccc3c(C)cc(=O)oc3c12 | 0.000056 M l-1 | 15.3 µg/mL (≈ 59.2 µM) | 700 | 0.21 Ci/M | 13.8 quanta*10e-18 | 22.7 quanta*10e-18 |  | 
4 | O=c1ccc2ccc3occc3c2o1 [ANGELICIN] |  |  |  | 1.59 Ci/M |  |  | 23.3 quanta*10e-18 | 25 quanta*10e-18
5 | Cc1cc2c(ccc3c(C)cc(=O)oc32)o1 | 3.7e-05 M l-1 | 8 µg/mL (≈ 37.3 µM) | 1400 | 5.11 Ci/M | 13.5 quanta*10e-18 | 10.8 quanta*10e-18 |  | 
